Converted amounts (≈) assume the structure as drawn. The source made the active and inactive calls. The rule behind the calls is not given here.
How the values were obtained:
Staphylococcus aureus [1] = assay: Antimicrobial activity against Staphylococcus aureus ATCC 6538 at 400 ug after 18 hrs by disc-diffusion method; format: functional; settings: ATCC 6538, 18 h, read-out: IZ
Summary of the method: (§1)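 Disc diffusion on Mueller-Hinton II agar per CLSI; 9 mm paper discs loaded with 400 µg compound from DMSO solution, dried, placed on agar; growth inhibition zone diameter read after 18 h at 35°C.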

Micrococcus luteus [2] = assay: Antimicrobial activity against Micrococcus luteus ATCC 10240 at 400 ug after 18 hrs by disc-diffusion method; format: functional; settings: ATCC 10240, 18 h, read-out: IZ; summary of the method: as §1
Coxsackievirus B5 = assay: Antiviral activity against Human coxsackievirus B5 ATCC VR-29 infected in African green monkey Vero 76 cells assessed as reduction of virus-plaque formation after 3 days by crystal violet staining; format: functional, organism-based; settings: Enterovirus B, ATCC VR-29, Vero, 72 h
Summary of the method: (§2)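 Plaque reduction: Vero-76 at 2x10^5 cells/well grown to confluent monolayers, infected 2 h at 50–100 PFU/well; after removing unadsorbed virus, overlay of D-MEM, 1% inactivated FBS, 0.75% methylcellulose with or without serial compound dilutions; 3 days at 37°C, fixed and stained with crystal violet in 50% ethanol, plaques counted; EC50 by linear regression.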

Micrococcus luteus [3] = assay: Antimicrobial activity against Micrococcus luteus ATCC 9341 at 400 ug after 18 hrs by disc-diffusion method; format: functional; settings: ATCC 9341, 18 h, read-out: IZ; summary of the method: as §1
[4] = test system: Staphylococcus epidermidis; assay: Antimicrobial activity against Staphylococcus epidermidis ATCC 35984 after 18 hrs by twofold serial microdilution method; format: functional; settings: ATCC 35984, 18 h
Human alphaherpesvirus 1 = assay: Antiviral activity against Human herpesvirus 1 KOS ATCC VR-1493 infected in African green monkey Vero 76 cells assessed as reduction of virus-plaque formation after 3 days by crystal violet staining; format: functional, organism-based; settings: Human alphaherpesvirus 1, KOS ATCC VR1493, Vero, 72 h; summary of the method: as §2
Yellow fever virus = assay: Antiviral activity against Yellow fever virus 17D infected in BHK cells assessed as protection against virus-induced cytopathogenicity after 3 to 4 days by MTT assay; format: functional, cell-based
[5] = test system: Mycobacterium tuberculosis; assay: Antimycobacterial activity against drug-sensitive Mycobacterium tuberculosis Spec. 192; format: functional
Summary of the method: (§3)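 Classical test-tube successive-dilution method in Youmans' modification of Proskauer and Beck liquid medium with 10% bovine serum. Inoculum came from 14-day cultures. DMSO stock was 10 mg/mL, diluted geometrically in medium. Tubes were incubated at 37 °C. Concentrations tested were 3.1, 6.2, 12.5, 25, 50 and 100 µg/ml. MIC is the minimum concentration inhibiting growth relative to compound-free tubes.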

Staphylococcus aureus [6] = assay: Antimicrobial activity against Staphylococcus aureus ATCC 29213 at 400 ug after 18 hrs by disc-diffusion method; format: functional; settings: ATCC 29213, 18 h, read-out: IZ; summary of the method: as §1
[7] = test system: Vesicular stomatitis virus; assay: Antiviral activity against Vesicular stomatitis virus ATCC VR 1540 infected in African green monkey Vero 76 cells assessed as reduction of virus-plaque formation after 2 days by crystal violet staining; format: functional, organism-based; settings: ATCC VR 1540, Vero, 48 h
Proteus vulgaris = assay: Antimicrobial activity against Proteus vulgaris NCTC 4635 at 400 ug after 18 hrs by disc-diffusion method; format: functional; summary of the method: as §1
[8] = Cytotoxicity against African green monkey Vero 76 cells assessed as cell viability after 48 to 96 hrs by crystal violet staining; format: cell-based; settings: chlorocebus sabaeus
[9] = Cytotoxicity against human MT4 cells; format: cell-based
[10] = test system: Mammalian orthoreovirus 1; assay: Antiviral activity against Reovirus type-1 ATCC VR-214 infected in BHK cells assessed as protection against virus-induced cytopathogenicity after 3 to 4 days by MTT assay; format: functional, cell-based; settings: Mammalian orthoreovirus 1, ATCC VR-214, BHK
Summary of the method: (§4)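 Cells seeded in 96-well plates (BHK 5x10^4, MDBK 3x10^4 cells/well), grown overnight to confluence, infected at m.o.i. 0.01 (BHK for Reo-1, MDBK for BVDV); serial compound dilutions in maintenance medium with 0.5% inactivated FBS added after 1 h; viability by MTT after 3–4 days at 37°C; EC50 for 50% protection by linear regression.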

Staphylococcus aureus [11] = assay: Antimicrobial activity against Staphylococcus aureus ATCC 29213 after 18 hrs by twofold serial microdilution method; format: functional; settings: ATCC 29213, 18 h
Staphylococcus aureus [12] = assay: Antimicrobial activity against Staphylococcus aureus NCTC 4163 at 400 ug after 18 hrs by disc-diffusion method; format: functional; settings: NCTC 4163, 18 h, read-out: IZ; summary of the method: as §1
[13] = test system: Mycobacterium tuberculosis; assay: Antimycobacterial activity against Mycobacterium tuberculosis H37Rv ATCC 25618; format: functional; summary of the method: as §3
Staphylococcus aureus [14] = assay: Antimicrobial activity against Staphylococcus aureus NCTC 4163 after 18 hrs by twofold serial microdilution method; format: functional; settings: NCTC 4163, 18 h
Bacillus cereus = assay: Antimicrobial activity against Bacillus cereus ATCC 11778 at 400 ug after 18 hrs by disc-diffusion method; format: functional; settings: ATCC 11778, 18 h, read-out: IZ; summary of the method: as §1
Enterococcus hirae = assay: Antimicrobial activity against Enterococcus hirae ATCC 10541 at 400 ug after 18 hrs by disc-diffusion method; format: functional; summary of the method: as §1
WIL2-NS = assay: Cytotoxicity against human WIL2-NS cells after 96 hrs by MTT assay; format: functional
Summary of the method: (§5)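 Leukaemia/lymphoma lines seeded at 1×10^5 cells/ml in RPMI-1640 with 10% FCS and penicillin/streptomycin; incubated with serial dilutions at 37°C, 5% CO2; viability by MTT after 96 h; value is concentration reducing proliferation by 50%, with untreated controls undergoing at least three rounds of multiplication.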

[15] = test system: Human immunodeficiency virus 1; assay: Antiviral activity against HIV1 3B infected in human MT4 cells assessed as protection against virus-induced cytopathogenicity by MTT assay; format: functional, organism-based; settings: Human immunodeficiency virus 1, 3B
[16] = Antiviral activity against Bovine viral diarrhea virus 1-NADL ATCC VR-534 infected in MDBK cells assessed as protection against virus-induced cytopathogenicity after 3 to 4 days by MTT assay; format: functional, cell-based; settings: Bovine viral diarrhea virus isolates and strains, ATCC VR-534, MDBK; summary of the method: as §4
Vaccinia virus = assay: Antiviral activity against Human Vaccinia virus ATCC VR-1549 infected in African green monkey Vero 76 cells assessed as reduction of virus-plaque formation after 3 days by crystal violet staining; format: functional, organism-based; settings: Orthopoxvirus vaccinia, ATCC VR-1549, Vero, 72 h
Staphylococcus aureus [17] = assay: Antimicrobial activity against Staphylococcus aureus ATCC 25923 after 18 hrs by twofold serial microdilution method; format: functional; settings: ATCC 25923, 18 h
Enterococcus faecalis = assay: Antimicrobial activity against Enterococcus faecalis ATCC 29212 at 400 ug after 18 hrs by disc-diffusion method; format: functional; summary of the method: as §1
[18] = test system: Staphylococcus epidermidis; assay: Antimicrobial activity against Staphylococcus epidermidis ATCC 35984 at 400 ug after 18 hrs by disc-diffusion method; format: functional; settings: ATCC 35984, 18 h, read-out: IZ; summary of the method: as §1
[19] = Cytotoxicity against bovine MDBK cells assessed as cell viability after 48 to 96 hrs by MTT assay; format: cell-based, Bos taurus; settings: cattle
Staphylococcus aureus [20] = assay: Antimicrobial activity against Staphylococcus aureus ATCC 25923 at 400 ug after 18 hrs by disc-diffusion method; format: functional; settings: ATCC 25923, 18 h, read-out: IZ; summary of the method: as §1
Staphylococcus aureus [21] = assay: Antimicrobial activity against Staphylococcus aureus ATCC 6538 after 18 hrs by twofold serial microdilution method; format: functional; settings: ATCC 6538, 18 h
Bacillus subtilis = assay: Antimicrobial activity against Bacillus subtilis ATCC 6633 at 400 ug after 18 hrs by disc-diffusion method; format: functional; settings: ATCC 6633, 18 h, read-out: IZ; summary of the method: as §1
[22] = test system: Staphylococcus epidermidis; assay: Antimicrobial activity against Staphylococcus epidermidis ATCC 12228 at 400 ug after 18 hrs by disc-diffusion method; format: functional; settings: ATCC 12228, 18 h, read-out: IZ; summary of the method: as §1
[23] = test system: Staphylococcus epidermidis; assay: Antimicrobial activity against Staphylococcus epidermidis ATCC 12228 after 18 hrs by twofold serial microdilution method; format: functional; settings: ATCC 12228, 18 h
CCRF-SB = assay: Cytotoxicity against human CCRF-SB cells after 96 hrs by MTT assay; format: functional; summary of the method: as §5
[24] = Cytotoxicity against BHK cells assessed as cell viability after 48 to 96 hrs by MTT assay; format: cell-based, Mesocricetus auratus; settings: hamster
Poliovirus 1 = assay: Antiviral activity against Poliovirus type 1 ATCC VR-1562 infected in African green monkey Vero 76 cells assessed as reduction of virus-plaque formation after 2 days by crystal violet staining; format: functional, organism-based; settings: Enterovirus C, ATCC VR-1562, Vero, 48 h
CCRF-CEM = assay: Cytotoxicity against human CCRF-CEM cells after 96 hrs by MTT assay; format: functional; summary of the method: as §5

FC(F)(F)c1cccc(NC(=S)Nc2cccc(Cl)c2)c1
zone of inhibition at 400 µg/disc (Staphylococcus aureus [1]): 29 mm | zone of inhibition at 400 µg/disc (Micrococcus luteus [2]): 27 mm | EC50 (Coxsackievirus B5): > 20 µM | zone of inhibition at 400 µg/disc (Micrococcus luteus [3]): 30 mm | MIC [4]: 64 µg/mL (≈ 193 µM) | EC50 (Human alphaherpesvirus 1): > 20 µM | EC50 (Yellow fever virus): > 9.5 µM | MIC [5]: 100 µg/mL (≈ 302 µM) | zone of inhibition at 400 µg/disc (Staphylococcus aureus [6]): 27 mm | EC50 [7]: > 20 µM | inhibition zone (IZ) (Proteus vulgaris): inactive | CC50 [8]: 20 µM | CC50 [9]: 10 µM | EC50 [10]: > 9.5 µM | MIC (Staphylococcus aureus [11]): 32 µg/mL (≈ 96.7 µM) | zone of inhibition at 400 µg/disc (Staphylococcus aureus [12]): 29 mm | MIC [13]: 100 µg/mL (≈ 302 µM) | MIC (Staphylococcus aureus [14]): 32 µg/mL (≈ 96.7 µM) | zone of inhibition at 400 µg/disc (Bacillus cereus): 23 mm | inhibition zone (IZ) (Enterococcus hirae): inactive | CC50 (WIL2-NS): 11 µM | EC50 [15]: > 10 µM | EC50 [16]: > 19 µM | EC50 (Vaccinia virus): > 20 µM | MIC (Staphylococcus aureus [17]): 32 µg/mL (≈ 96.7 µM) | zone of inhibition at 400 µg/disc (Enterococcus faecalis; ATCC 29212, 18 h, read-out: IZ): 20 mm | zone of inhibition at 400 µg/disc [18]: 26 mm | CC50 [19]: 19 µM | zone of inhibition at 400 µg/disc (Staphylococcus aureus [20]): 27 mm | MIC (Staphylococcus aureus [21]): 32 µg/mL (≈ 96.7 µM) | zone of inhibition at 400 µg/disc (Bacillus subtilis): 26 mm | zone of inhibition at 400 µg/disc [22]: 28 mm | MIC [23]: 32 µg/mL (≈ 96.7 µM) | CC50 (CCRF-SB): 9.6 µM | CC50 [24]: 9.5 µM | EC50 (Poliovirus 1): > 20 µM | CC50 (CCRF-CEM): 9.1 µM

O=[N+]([O-])c1ccc(NC(=S)Nc2cccc(C(F)(F)F)c2)cc1
zone of inhibition at 400 µg/disc (Staphylococcus aureus [1]): 15 mm | zone of inhibition at 400 µg/disc (Micrococcus luteus [2]): 13 mm | EC50 (Coxsackievirus B5): > 10 µM | zone of inhibition at 400 µg/disc (Micrococcus luteus [3]): 13 mm | MIC [4]: 64 µg/mL (≈ 188 µM) | EC50 (Human alphaherpesvirus 1): > 10 µM | EC50 (Yellow fever virus): > 9.5 µM | MIC [5]: > 100 µg/mL | zone of inhibition at 400 µg/disc (Staphylococcus aureus [6]): 16 mm | EC50 [7]: > 10 µM | inhibition zone (IZ) (Proteus vulgaris): inactive | CC50 [8]: 10 µM | CC50 [9]: 9.2 µM | EC50 [10]: > 9.5 µM | MIC (Staphylococcus aureus [11]): 64 µg/mL (≈ 188 µM) | zone of inhibition at 400 µg/disc (Staphylococcus aureus [12]): 16 mm | MIC [13]: 50 µg/mL (≈ 146 µM) | MIC (Staphylococcus aureus [14]): 128 µg/mL (≈ 375 µM) | zone of inhibition at 400 µg/disc (Bacillus cereus): 15 mm | zone of inhibition at 400 µg/disc (Enterococcus hirae; ATCC 10541, 18 h, read-out: IZ): 13 mm | CC50 (WIL2-NS): 9.4 µM | EC50 [15]: > 9.2 µM | EC50 [16]: > 10 µM | EC50 (Vaccinia virus): > 10 µM | MIC (Staphylococcus aureus [17]): 128 µg/mL (≈ 375 µM) | inhibition zone (IZ) (Enterococcus faecalis): inactive | zone of inhibition at 400 µg/disc [18]: 12 mm | CC50 [19]: 10 µM | zone of inhibition at 400 µg/disc (Staphylococcus aureus [20]): 20 mm | MIC (Staphylococcus aureus [21]): 64 µg/mL (≈ 188 µM) | zone of inhibition at 400 µg/disc (Bacillus subtilis): 15 mm | zone of inhibition at 400 µg/disc [22]: 13 mm | MIC [23]: 64 µg/mL (≈ 188 µM) | CC50 (CCRF-SB): 8.2 µM | CC50 [24]: 9.5 µM | EC50 (Poliovirus 1): > 10 µM | CC50 (CCRF-CEM): 8.7 µM
